# Hits are enriched below; roughly 2.5% of the tested compounds scored in any of these assays.
# SENP1 inh: inhibitors of human SENP1 SUMO protease catalytic domain. recombinant SENP1 catalytic domain, CyPet-SUMO1-YPet FRET cleavage. Q9P0U3. 360,000 tested, 0.21% active. inhibition, % at 10 µM;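 active = inhibition at least 30% at 10 µM, raw YFP signal under a set limit, fluorescence ratio 0.5 to 1.5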;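 note: 0% = enzyme with DMSO and 100% = no enzyme wells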
# Target sequence (Q9P0U3 419-644 limits assumed): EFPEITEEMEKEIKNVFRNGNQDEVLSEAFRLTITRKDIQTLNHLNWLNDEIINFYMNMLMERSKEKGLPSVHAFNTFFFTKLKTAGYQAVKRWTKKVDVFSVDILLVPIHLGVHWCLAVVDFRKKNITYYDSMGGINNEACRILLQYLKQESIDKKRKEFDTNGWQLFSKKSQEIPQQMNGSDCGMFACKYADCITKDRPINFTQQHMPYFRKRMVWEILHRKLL
#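 Test system: hSENP1 catalytic domain, recombinant; Amount: 20 pM final SENP1 enzyme; Medium: Tris pH 8 buffer plus EDTA, NaCl, BME, BSA, NP40, catalase; Schedule: 50 min enzyme reaction, room temperature, light-protected; Technique: FRET fluorescence in CFP and YFP emission channels; Controls: no-enzyme wells low, DMSO-plus-enzyme wells high control.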
# SENP8 block-1: inhibitors of human SENP8 protease; AID 602440; inhibition, % at 20 µM; recombinant SENP8, Nedd8 substrate fluorescence; Q96LD8; 360,000 tested, 0.64% active; in the data active = inhibition mostly above about 40%, no sharp cut-off; inactive = mostly below about 27%
# SENP6 block: SENP6 protease inhibition; inhibition, % at 10 µM; Recombinant SENP6 catalytic domain, aminoluciferin luminescence; AID 2599; Q9GZR1; 330,000 tested, 1.8% active;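 active = inhibition above about 50% at the single tested dose, limit read from the data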;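 note: plate controls were DMSO wells with enzyme for no effect and DMSO wells lacking enzyme for full effect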
# SENP8 block-2: blocks the human protease SENP8. inhibition, % at 10 µM. 330,000 tested, 1.2% active. purified SENP8, Z-RLRGG-aminoluciferin cleavage, luminescence. Q96LD8. AID 2540; in the data active = inhibition above about 50%
# SENP7 inh: blocks the human protease SENP7; Q9BQF6; recombinant SENP7, Z-RLRGG-aminoluciferin luminescence, 40 min; inhibition, % at 5 µM; 330,000 tested, 1.5% active; AID 434973;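 active = inhibition above about 50% at the single test dose, limit read from the data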;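 note: plate controls were DMSO with enzyme for no effect and no enzyme buffer wells for full effect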
# Target sequence (Q9BQF6 706-1050 limits assumed): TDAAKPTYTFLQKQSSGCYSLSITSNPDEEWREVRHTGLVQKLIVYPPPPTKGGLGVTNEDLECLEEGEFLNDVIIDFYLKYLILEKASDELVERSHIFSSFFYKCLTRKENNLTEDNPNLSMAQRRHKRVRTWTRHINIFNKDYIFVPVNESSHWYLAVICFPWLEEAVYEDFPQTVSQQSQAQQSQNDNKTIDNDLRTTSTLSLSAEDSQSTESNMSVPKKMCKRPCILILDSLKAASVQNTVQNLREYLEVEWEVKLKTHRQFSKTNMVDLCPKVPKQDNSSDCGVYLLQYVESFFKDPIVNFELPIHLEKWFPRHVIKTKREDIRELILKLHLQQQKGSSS
# The depositor's hits bear a star; / = not tested or not shown.
SMILES,SENP1 inh,SENP8 block-1,SENP6 block,SENP8 block-2,SENP7 inh
C/C(=N\Nc1nc2ccccc2[nH]1)c1ccccn1,-1,-4,59*,32,-1
O=C(COc1ccc2c(c1)CCC2)NCc1ccccc1,-1,11,5,-3,-7
O=S(=O)(Nc1ccc(-c2nc3cccnc3s2)cc1)c1ccccc1F,-54,-468,83*,66*,38
COc1ccc2noc3c2c1C(=O)c1ccccc1-3,-38,105*,87*,80*,57*
CCCC[n+]1ccc(-c2nc3ccc([N+](=O)[O-])cc3[nH]2)cc1,-74,-120,-31,-9,-15
Cc1cccc(NS(=O)(=O)c2cccc(C(=O)NCCCN3CCOCC3)c2)c1,0,16,-18,-7,-5
C=CCN1C(=O)C2(NNc3ccccc3O2)c2ccccc21 (stereo unspecified),81*,-121,-23,-20,-5
CCN1C(=C(C#N)C#N)C=Cc2ccccc21,0,14,-8,-3,-5
O=C1c2ccccc2C(=O)c2c(NCCCN(CCO)CCO)cccc21,5,44*,9,4,-3
CCOc1cc(CNc2ccc(O)cc2)cc(Br)c1OCc1ccccc1F,10,41*,-11,4,16
CN1/C(=C/C=C(C#N)C#N)C(C)(C)c2ccccc21,-35,9,3,-3,-4
Cc1cc(/C=C2\SC(=S)N(C)C2=O)c(C)n1-c1ccccc1O,-33,-1,87*,70*,77*
CN1CCN(Cn2cc(/C=C/C(=O)c3ccccc3)c3ccccc32)CC1,-22,-288,59*,10,23
COc1ccc(C(=O)Nc2ccnn2C2CCN(C(=O)c3cnsn3)CC2)cc1,0,2,-7,0,-3
C[C@]12C=CC(=O)C=C1CC[C@@H]1C2=CC[C@]2(C)[C@@H](C(=O)CN3CCN(c4cc(N5CCCC5)nc(N5CCCC5)n4)CC3)CC[C@@H]12,-67,22,64*,76*,31
N#Cc1ccccc1OCC(=O)OCC(=O)c1c[nH]c2ccccc12,-8,-4,-1,2,-6
CC1(C)Cc2ccccc2C2CC(O)C(=O)N21 (stereo unspecified),-39,40*,-2,4,4
O=C(NC(Cc1ccccc1)C(=O)N1CCCCC1)c1ccccc1 (stereo unspecified),0,4,-8,-4,-2
Oc1ccc(/C=N/Nc2nccnc2Cl)c(O)c1,-1,-122,96*,96*,101*
O=C(Nc1ccn(CCCNCCCN2CCCC2=O)c(=O)n1)OCc1ccccc1,0,10,/,/,/
CC(C)CN=Cc1c(O)c([N+](=O)[O-])cc2oc3c(c12)CCCC3,32*,31,23,17,8
O=C(/C=C/c1c(F)cccc1Cl)Nc1nc2ccccc2[nH]1,-2,6,-27,-28,69*
Cc1cc(O)c(C=O)c2c1C(=O)Oc1c(CO)c(O)c3c(c1O2)C(O)OC3=O (stereo unspecified),30*,25,-156,5,-5
Oc1ccc(NCc2ccccc2OCc2ccccc2)cc1,1,62*,50,-4,12
O=C(CCN1C(=O)/C(=C\C=C\c2ccccc2)SC1=S)Nc1cccc(C(=O)O)c1,-11,24,53*,55*,-11
SMILES,SENP1 inh,SENP8 block-1,SENP6 block,SENP8 block-2,SENP7 inh
Cc1cccc(CSc2ccc(-c3ccco3)nn2)c1,0,3,52*,11,-4
Cc1nn(Cc2c(F)c(F)c(F)c(F)c2F)c(C)c1NC(=O)c1cccc(COc2ccc(Cl)cc2)c1,1,6,-6,-15,-11
C=CC[C@]12CCc3sccc3C1N(c1ccc(C(=O)OCC)cc1)C2=O (stereo partly specified),0,5,-10,-8,1
Nc1cc(N)c(OCC(F)(F)F)cc1OCC(F)(F)F,32*,85*,11,22,8
COC(=O)[C@H](CC(C)C)NC(=O)Cn1cnc2c(NCc3ccccc3)ncnc21,-1,8,/,/,4
COCCCn1c(O)c(/C=C2\N=C(C#N)C(=Nc3ccc(C)cc3)O2)sc1=S,54*,13,1,-3,14
CCCCN1C(=O)CCC(C(=O)O)C1c1ccc([N+](=O)[O-])cc1 (stereo unspecified),1,10,0,45,-1
c1ccc(CCC2CCCCN2Cc2nc(C3CC3)no2)cc1 (stereo unspecified),0,16,-9,-4,-11
CN(C)c1ccc(N=Nc2ccccc2C(=O)OCC(=O)NCC2CCCCC2)cc1,6,50*,20,-3,-4
Cc1ccc(N(C(=O)CNC(=O)c2ccco2)C(C(=O)NC2CCCCC2)c2ccncc2)c(C)c1 (stereo unspecified),1,6,7,3,2
C[C@@](Cc1ccc(O)c(O)c1)(NN)C(=O)O,1,39*,/,/,/
O=C(Nc1ccc(F)c(Cl)c1)c1csc(COCCO)n1,2,14,/,/,/
CCOC(=O)/C=C(\C)Sc1cc(O)c2ccccc2c1O,4,48*,/,/,/
COCCNC(=O)C(c1ccc(O)cc1)N(Cc1ccccc1)C(=O)CCC(=O)Nc1nccs1 (stereo unspecified),2,5,-3,-2,4
CCN(C(=O)COC(=O)c1cc(=O)[nH]c2ccccc12)C1CCS(=O)(=O)C1 (stereo unspecified),1,-388,-25,-2,-4
C/C(=N/NC(=O)c1ccc(C(C)(C)C)cc1)c1ccccn1,1,2,5,1,16
O=C(c1ccccc1)N1CCC(CC2CC(c3cccc(Br)c3)=NO2)(C(=O)NCC2CCCCC2)CC1 (stereo unspecified),1,50*,-19,-11,-10
CCCC(=O)NCCc1nc2cc([N+](=O)[O-])ccc2n1C,-2,20,-16,-6,0
Cc1cccn2cc(-c3c[nH]c4ccccc34)nc12,-16,-400,-37,-3,-7
CC(=O)c1ccc(NC(=O)NC2CC(=O)N(c3ccc4c(c3)OCCO4)C2)cc1 (stereo unspecified),2,10,-4,-2,-3
CC(=O)NC1=C(Nc2ccc(N(C)C)cc2)C(=O)c2ccccc2C1=O,3,44*,38,14,5
COC1=C(N)C(=O)c2nc(C)ccc2C1=O,0,99*,/,/,/
O=C1NN(c2cccc(Br)c2)C(=O)/C1=C/c1ccc(-c2cc([N+](=O)[O-])ccc2O)o1,4,51*,16,11,6
CCC(Oc1ccccc1)C(=O)NC1C(=O)N2C1SC(C)(C)C2C(=O)O (stereo unspecified),2,15,19,-1,61*
O=C(Cn1nnc(-c2ccccc2)n1)N/N=C/c1cccc([N+](=O)[O-])c1O,5,27*,-7,6,5
Cc1cccc(N=C/C(C(=O)C(F)(F)F)=C(\O)c2ccco2)c1,-63,-135,77*,28,83*

# Screening data deposited in PubChem BioAssay by Sanford-Burnham Center for Chemical Genomics.
